ChEMBL document CHEMBL5058577, “EUbOPEN Chemogenomics Library 2 (Multiplex)” (2022)

System: Fibroblast
Experiment: Multiplex assay against human fibroblast
Format: toxicity, cell-based
Procedure, shortened: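 At seeding, live cells were stained with Hoechst33342, BioTracker Green Microtubule Cytoskeleton Dye, MitoTracker Red and Annexin V Alexa Fluor 680. After compound addition they were imaged on a CQ1 microscope at 37°C and 5% CO2, and CellPathfinder machine-learning gating sorted them into Hoechst high-intensity objects or normal cells, with normal cells further split into healthy, pyknosed or fragmented nuclei and pyknosed cells into mitotic or apoptotic. Tubulin, mitochondrial-mass and membrane-permeability phenotypes are given as per cents of cells with healthy nuclei.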

[1] = 12 h, 1 µM, compound concentration 1 uM, replicate 1
[2] = 12 h, 1 µM, compound concentration 1 uM, replicate 2
[3] = 12 h, 10 µM, compound concentration 10 uM, replicate 1
[4] = 12 h, 10 µM, compound concentration 10 uM, replicate 2
[5] = 24 h, 1 µM, compound concentration 1 uM, replicate 1
[6] = 24 h, 1 µM, compound concentration 1 uM, replicate 2
[7] = 24 h, 10 µM, compound concentration 10 uM, replicate 1
[8] = 24 h, 10 µM, compound concentration 10 uM, replicate 2
[9] = 48 h, 1 µM, compound concentration 1 uM, replicate 1
[10] = 48 h, 1 µM, compound concentration 1 uM, replicate 2
[11] = 48 h, 10 µM, compound concentration 10 uM, replicate 1
[12] = 48 h, 10 µM, compound concentration 10 uM, replicate 2

Structure (SMILES): COc1c(Nc2ccc(S(C)(=O)=O)nc2C)ncnc1OC1CCN(C(=O)OC(C)C)CC1 [ADP-597]
- Population Apoptotic (%) [1]: 57%
- Population Fragmented Nuclei (%) [1]: 14%
- Population Healthy Nuclei (%) [1]: 71%
- Population Hoechst High Intensity Objects (%) [1]: 3%
- Population Membrane Permeable-Phenotype (%) [1]: 0%
- Population Mitochondria Different-Phenotype (%) [1]: 10%
- Population Mitotic Cells (%) [1]: 42%
- Population Normal (%) [1]: 96%
- Population Pyknosed Nuclei (%) [1]: 14%
- Population Tubulin-Different-Phenotype (%) [1]: 34%
- Total Cell Count [1]: 133
- Population Apoptotic (%) [2]: 42%
- Population Fragmented Nuclei (%) [2]: 27%
- Population Healthy Nuclei (%) [2]: 40%
- Population Hoechst High Intensity Objects (%) [2]: 4%
- Population Membrane Permeable-Phenotype (%) [2]: 2%
- Population Mitochondria Different-Phenotype (%) [2]: 7%
- Population Mitotic Cells (%) [2]: 57%
- Population Normal (%) [2]: 95%
- Population Pyknosed Nuclei (%) [2]: 33%
- Population Tubulin-Different-Phenotype (%) [2]: 27%
- Total Cell Count [2]: 105
- Population Apoptotic (%) [3]: 44%
- Population Fragmented Nuclei (%) [3]: 21%
- Population Healthy Nuclei (%) [3]: 58%
- Population Hoechst High Intensity Objects (%) [3]: 2%
- Population Membrane Permeable-Phenotype (%) [3]: 0%
- Population Mitochondria Different-Phenotype (%) [3]: 15%
- Population Mitotic Cells (%) [3]: 56%
- Population Normal (%) [3]: 97%
- Population Pyknosed Nuclei (%) [3]: 20%
- Population Tubulin-Different-Phenotype (%) [3]: 54%
- Total Cell Count [3]: 127
- Population Apoptotic (%) [4]: 39%
- Population Fragmented Nuclei (%) [4]: 43%
- Population Healthy Nuclei (%) [4]: 27%
- Population Membrane Permeable-Phenotype (%) [4]: 11%
- Population Mitochondria Different-Phenotype (%) [4]: 14%
- Population Mitotic Cells (%) [4]: 60%
- Population Normal (%) [4]: 98%
- Population Pyknosed Nuclei (%) [4]: 28%
- Population Tubulin-Different-Phenotype (%) [4]: 77%
- Total Cell Count [4]: 100
- Population Apoptotic (%) [5]: 47%
- Population Fragmented Nuclei (%) [5]: 17%
- Population Healthy Nuclei (%) [5]: 67%
- Population Hoechst High Intensity Objects (%) [5]: 4%
- Population Membrane Permeable-Phenotype (%) [5]: 0%
- Population Mitochondria Different-Phenotype (%) [5]: 1%
- Population Mitotic Cells (%) [5]: 52%
- Population Normal (%) [5]: 95%
- Population Pyknosed Nuclei (%) [5]: 15%
- Population Tubulin-Different-Phenotype (%) [5]: 27%
- Total Cell Count [5]: 146
- Population Apoptotic (%) [6]: 37%
- Population Fragmented Nuclei (%) [6]: 25%
- Population Healthy Nuclei (%) [6]: 50%
- Population Hoechst High Intensity Objects (%) [6]: 10%
- Population Membrane Permeable-Phenotype (%) [6]: 10%
- Population Mitochondria Different-Phenotype (%) [6]: 2%
- Population Mitotic Cells (%) [6]: 62%
- Population Normal (%) [6]: 89%
- Population Pyknosed Nuclei (%) [6]: 24%
- Population Tubulin-Different-Phenotype (%) [6]: 48%
- Total Cell Count [6]: 109
- Population Apoptotic (%) [7]: 52%
- Population Fragmented Nuclei (%) [7]: 20%
- Population Healthy Nuclei (%) [7]: 60%
- Population Hoechst High Intensity Objects (%) [7]: 5%
- Population Membrane Permeable-Phenotype (%) [7]: 0%
- Population Mitochondria Different-Phenotype (%) [7]: 5%
- Population Mitotic Cells (%) [7]: 47%
- Population Normal (%) [7]: 94%
- Population Pyknosed Nuclei (%) [7]: 18%
- Population Tubulin-Different-Phenotype (%) [7]: 41%
- Total Cell Count [7]: 131
- Population Apoptotic (%) [8]: 27%
- Population Fragmented Nuclei (%) [8]: 49%
- Population Healthy Nuclei (%) [8]: 31%
- Population Hoechst High Intensity Objects (%) [8]: 6%
- Population Membrane Permeable-Phenotype (%) [8]: 10%
- Population Mitochondria Different-Phenotype (%) [8]: 3%
- Population Mitotic Cells (%) [8]: 72%
- Population Normal (%) [8]: 93%
- Population Pyknosed Nuclei (%) [8]: 19%
- Population Tubulin-Different-Phenotype (%) [8]: 75%
- Total Cell Count [8]: 99
- Population Apoptotic (%) [9]: 64%
- Population Fragmented Nuclei (%) [9]: 25%
- Population Healthy Nuclei (%) [9]: 63%
- Population Hoechst High Intensity Objects (%) [9]: 2%
- Population Membrane Permeable-Phenotype (%) [9]: 0%
- Population Mitochondria Different-Phenotype (%) [9]: 4%
- Population Mitotic Cells (%) [9]: 35%
- Population Normal (%) [9]: 97%
- Population Pyknosed Nuclei (%) [9]: 11%
- Population Tubulin-Different-Phenotype (%) [9]: 30%
- Total Cell Count [9]: 152
- Population Apoptotic (%) [10]: 42%
- Population Fragmented Nuclei (%) [10]: 28%
- Population Healthy Nuclei (%) [10]: 51%
- Population Hoechst High Intensity Objects (%) [10]: 9%
- Population Membrane Permeable-Phenotype (%) [10]: 2%
- Population Mitochondria Different-Phenotype (%) [10]: 0%
- Population Mitotic Cells (%) [10]: 57%
- Population Normal (%) [10]: 90%
- Population Pyknosed Nuclei (%) [10]: 20%
- Population Tubulin-Different-Phenotype (%) [10]: 59%
- Total Cell Count [10]: 102
- Population Apoptotic (%) [11]: 73%
- Population Fragmented Nuclei (%) [11]: 29%
- Population Healthy Nuclei (%) [11]: 58%
- Population Hoechst High Intensity Objects (%) [11]: 8%
- Population Membrane Permeable-Phenotype (%) [11]: 0%
- Population Mitochondria Different-Phenotype (%) [11]: 20%
- Population Mitotic Cells (%) [11]: 26%
- Population Normal (%) [11]: 91%
- Population Pyknosed Nuclei (%) [11]: 12%
- Population Tubulin-Different-Phenotype (%) [11]: 57%
- Total Cell Count [11]: 131
- Population Apoptotic (%) [12]: 75%
- Population Fragmented Nuclei (%) [12]: 56%
- Population Healthy Nuclei (%) [12]: 36%
- Population Hoechst High Intensity Objects (%) [12]: 2%
- Population Membrane Permeable-Phenotype (%) [12]: 2%
- Population Mitochondria Different-Phenotype (%) [12]: 18%
- Population Mitotic Cells (%) [12]: 25%
- Population Normal (%) [12]: 97%
- Population Pyknosed Nuclei (%) [12]: 7%
- Population Tubulin-Different-Phenotype (%) [12]: 84%
- Total Cell Count [12]: 108

Structure (SMILES): COc1cc(Nc2ncc3c(n2)-c2ccc(Cl)cc2C(c2c(F)cccc2OC)=NC3)ccc1C(=O)O [ALISERTIB]
- Population Apoptotic (%) [1]: 39%
- Population Fragmented Nuclei (%) [1]: 11%
- Population Healthy Nuclei (%) [1]: 66%
- Population Hoechst High Intensity Objects (%) [1]: 1%
- Population Membrane Permeable-Phenotype (%) [1]: 2%
- Population Mitochondria Different-Phenotype (%) [1]: 4%
- Population Mitotic Cells (%) [1]: 60%
- Population Normal (%) [1]: 98%
- Population Pyknosed Nuclei (%) [1]: 21%
- Population Tubulin-Different-Phenotype (%) [1]: 23%
- Population Apoptotic (%) [2]: 42%
- Population Fragmented Nuclei (%) [2]: 18%
- Population Healthy Nuclei (%) [2]: 47%
- Population Hoechst High Intensity Objects (%) [2]: 8%
- Population Membrane Permeable-Phenotype (%) [2]: 7%
- Population Mitochondria Different-Phenotype (%) [2]: 7%
- Population Mitotic Cells (%) [2]: 57%
- Population Normal (%) [2]: 91%
- Population Pyknosed Nuclei (%) [2]: 33%
- Population Tubulin-Different-Phenotype (%) [2]: 41%
- Population Apoptotic (%) [3]: 56%
- Population Fragmented Nuclei (%) [3]: 28%
- Population Healthy Nuclei (%) [3]: 47%
- Population Hoechst High Intensity Objects (%) [3]: 13%
- Population Membrane Permeable-Phenotype (%) [3]: 1%
- Population Mitochondria Different-Phenotype (%) [3]: 22%
- Population Mitotic Cells (%) [3]: 43%
- Population Normal (%) [3]: 86%
- Population Pyknosed Nuclei (%) [3]: 24%
- Population Tubulin-Different-Phenotype (%) [3]: 69%
- Total Cell Count [3]: 209
- Population Apoptotic (%) [4]: 48%
- Population Fragmented Nuclei (%) [4]: 35%
- Population Healthy Nuclei (%) [4]: 30%
- Population Hoechst High Intensity Objects (%) [4]: 8%
- Population Membrane Permeable-Phenotype (%) [4]: 4%
- Population Mitochondria Different-Phenotype (%) [4]: 16%
- Population Mitotic Cells (%) [4]: 51%
- Population Normal (%) [4]: 91%
- Population Pyknosed Nuclei (%) [4]: 33%
- Population Tubulin-Different-Phenotype (%) [4]: 64%
- Total Cell Count [4]: 89
- Population Apoptotic (%) [5]: 36%
- Population Fragmented Nuclei (%) [5]: 12%
- Population Healthy Nuclei (%) [5]: 69%
- Population Hoechst High Intensity Objects (%) [5]: 2%
- Population Membrane Permeable-Phenotype (%) [5]: 2%
- Population Mitochondria Different-Phenotype (%) [5]: 6%
- Population Mitotic Cells (%) [5]: 63%
- Population Normal (%) [5]: 97%
- Population Pyknosed Nuclei (%) [5]: 18%
- Population Tubulin-Different-Phenotype (%) [5]: 28%
- Total Cell Count [5]: 123
- Population Apoptotic (%) [6]: 48%
- Population Fragmented Nuclei (%) [6]: 26%
- Population Healthy Nuclei (%) [6]: 47%
- Population Hoechst High Intensity Objects (%) [6]: 4%
- Population Membrane Permeable-Phenotype (%) [6]: 4%
- Population Mitotic Cells (%) [6]: 51%
- Population Normal (%) [6]: 95%
- Population Pyknosed Nuclei (%) [6]: 26%
- Population Tubulin-Different-Phenotype (%) [6]: 47%
- Population Apoptotic (%) [7]: 64%
- Population Fragmented Nuclei (%) [7]: 29%
- Population Healthy Nuclei (%) [7]: 44%
- Population Hoechst High Intensity Objects (%) [7]: 13%
- Population Membrane Permeable-Phenotype (%) [7]: 1%
- Population Mitochondria Different-Phenotype (%) [7]: 24%
- Population Mitotic Cells (%) [7]: 35%
- Population Normal (%) [7]: 86%
- Population Pyknosed Nuclei (%) [7]: 25%
- Population Tubulin-Different-Phenotype (%) [7]: 68%
- Total Cell Count [7]: 191
- Population Apoptotic (%) [8]: 56%
- Population Fragmented Nuclei (%) [8]: 45%
- Population Healthy Nuclei (%) [8]: 36%
- Population Hoechst High Intensity Objects (%) [8]: 5%
- Population Membrane Permeable-Phenotype (%) [8]: 0%
- Population Mitochondria Different-Phenotype (%) [8]: 9%
- Population Mitotic Cells (%) [8]: 43%
- Population Normal (%) [8]: 94%
- Population Pyknosed Nuclei (%) [8]: 18%
- Population Tubulin-Different-Phenotype (%) [8]: 71%
- Total Cell Count [8]: 93
- Population Apoptotic (%) [9]: 57%
- Population Fragmented Nuclei (%) [9]: 15%
- Population Healthy Nuclei (%) [9]: 65%
- Population Hoechst High Intensity Objects (%) [9]: 5%
- Population Membrane Permeable-Phenotype (%) [9]: 4%
- Population Mitochondria Different-Phenotype (%) [9]: 5%
- Population Mitotic Cells (%) [9]: 42%
- Population Normal (%) [9]: 94%
- Population Pyknosed Nuclei (%) [9]: 19%
- Population Tubulin-Different-Phenotype (%) [9]: 32%
- Total Cell Count [9]: 115
- Population Apoptotic (%) [10]: 38%
- Population Fragmented Nuclei (%) [10]: 33%
- Population Healthy Nuclei (%) [10]: 42%
- Population Membrane Permeable-Phenotype (%) [10]: 7%
- Population Mitotic Cells (%) [10]: 61%
- Population Pyknosed Nuclei (%) [10]: 24%
- Population Tubulin-Different-Phenotype (%) [10]: 54%
- Population Apoptotic (%) [11]: 84%
- Population Fragmented Nuclei (%) [11]: 38%
- Population Healthy Nuclei (%) [11]: 35%
- Population Hoechst High Intensity Objects (%) [11]: 23%
- Population Membrane Permeable-Phenotype (%) [11]: 5%
- Population Mitochondria Different-Phenotype (%) [11]: 37%
- Population Mitotic Cells (%) [11]: 15%
- Population Normal (%) [11]: 76%
- Population Pyknosed Nuclei (%) [11]: 26%
- Population Tubulin-Different-Phenotype (%) [11]: 80%
- Total Cell Count [11]: 188
- Population Apoptotic (%) [12]: 66%
- Population Fragmented Nuclei (%) [12]: 37%
- Population Healthy Nuclei (%) [12]: 51%
- Population Hoechst High Intensity Objects (%) [12]: 8%
- Population Membrane Permeable-Phenotype (%) [12]: 2%
- Population Mitochondria Different-Phenotype (%) [12]: 15%
- Population Mitotic Cells (%) [12]: 33%
- Population Normal (%) [12]: 91%
- Population Pyknosed Nuclei (%) [12]: 11%
- Population Tubulin-Different-Phenotype (%) [12]: 65%
- Total Cell Count [12]: 85
